Compounds with a hit are over-represented: about 4.1% of the library has one in this group of screens.
Tb MetRS inh: Trypanosoma brucei MetRS inhibition. 0.4% of 360,000 active. AID 624268. inhibition, % at 11.9 µM. purified T. brucei MetRS, ATP depletion, Kinase-Glo luminescence;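 active means inhibition above a per-plate cutoff of the control wells' mean inhibition plus 3 SD, cut at about 5.5% in these data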
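Dosing: 11.9 µM compound single dose, 0.9% DMSO; Assay system: purified T. brucei MetRS enzyme; Measured by: Kinase-Glo luciferase luminescence reporting remaining unconsumed ATP; Schedule: 15 min plus 2 h at 25 °C.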
TAG inh: reduces triacylglycerol accumulation in H9c2 cells | Nile Red lipid (TAG) fluorescence; cells loaded with 200 µM oleic acid | inhibition, % at 12.5 µM | 0.66% of 230,000 active | AID 651582;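 active means pattern-corrected inhibition of lipid staining of at least 50% with the nuclear-stain viability signal not falling by more than 50%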
SMARCA2 activ: SMARCA2 function activation, primary screen | MG213 cells, MMTV-luciferase reporter, dexamethasone, overnight | activation, % at 9.1 µM | 1% of 370,000 active; in the data active means activation above about 7.8%
AHR activator: human AHR activation; P35869; AHR-responsive luciferase reporter cells, luminescence; activation, % at 5 µM; 2.5% of 320,000 active; AID 2796; in the data active means activation above about 47%
Efflux pump mplx: blocks antifungal efflux pumps in multiplex yeast assay. S. cerevisiae Candida pump triplex, Nile Red efflux. 0.44% of 330,000 active. inhibition, % at 10 µM;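 active means plate passing quality check with inhibition over a set limit, or well fluorescence over plate mean plus 4 SD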;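 further: Nile Red retained in pooled yeast measured as flow cytometry median fluorescence; higher means more Nile Red kept so more efflux inhibition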
SMARCA2 act conf: SMARCA2 activation, confirmation screen; shares compounds with SMARCA2 activ; activation, % at 9.1 µM; 30% of 3,500 active; AID 652260; MG213 cells, MMTV-luciferase with dexamethasone, luminescence, overnight; MG213 cells expressing E1A, Rb sequestered; DMSO wells 0%, reference activator 100%;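 active means activation above its plate's cutoff, the mean activation of tested wells plus 3 SD, cut at about 7.9% in these data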
VP16 Luc act: activates GAL4-VP16 luciferase, flagging SMARCA2 activator hits. shares compounds with SMARCA2 activ. HEK293 GAL4-VP16 pG5luc reporter, luciferase luminescence; scaled: DMSO wells 0%, SAHA wells 100%. activation, % at 9.1 µM. 41% of 3,500 active. AID 686939;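 active means activation above the solvent-only control well mean plus 3 SD, averaged across control plates, cut at about 5.2% in these data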
Of the large screens only hits and unclear results are named; the others gave an inactive call (follow-up assays come after a bar, where shown).

Cc1cc(NC(=O)c2ccc([N+](=O)[O-])o2)ccc1NC(=O)c1ccco1	SMARCA2 activ 10 (no result: TAG inh, AHR activator, Efflux pump mplx) | SMARCA2 act conf 18 | VP16 Luc act inactive
COc1ccc(C2=Nc3ccccc3N(C(=O)c3ccncc3)C2C(=O)NC(C)(C)C)cc1 (stereo not drawn)	SMARCA2 activ 16 (no result: TAG inh, AHR activator, Efflux pump mplx) | SMARCA2 act conf inactive | VP16 Luc act inactive
COc1cccc(-c2nc(-c3ccccc3)no2)c1	SMARCA2 activ 8.8 | SMARCA2 act conf 8.4 | VP16 Luc act 14
COC(=O)c1ccc(-c2nc(-c3cccs3)no2)cc1	SMARCA2 activ 11 | SMARCA2 act conf inactive | VP16 Luc act 8.1
COC(=O)C1CCCN(C(=O)C(Cc2ccc3c(c2)OCO3)NC(C)=O)C1 (stereo not drawn)	SMARCA2 activ 16 (no result: Tb MetRS inh, TAG inh, AHR activator, Efflux pump mplx) | SMARCA2 act conf inactive | VP16 Luc act inactive
O=C(O)CCS(=O)(=O)c1nc(-c2cccs2)cc(C(F)(F)F)n1	SMARCA2 activ 13 (no result: TAG inh) | SMARCA2 act conf inactive | VP16 Luc act inactive
CCOC(=O)CNC(=O)N(C)[C@H]1C[C@H]2c3[nH]c4c(-c5cccc(C)c5)cccc4c3CCN2C(=O)[C@H]1[C@H](C)O	none (no result: Tb MetRS inh, TAG inh, AHR activator, Efflux pump mplx)
O=[N+]([O-])c1ccc(CSc2nc3ncc(Br)cc3[nH]2)cc1	none
COc1ccc(/C=N/n2c(-c3ccccc3)n[nH]c2=S)cc1	none (no result: TAG inh)
NC(=O)c1ncn([C@@H]2O[C@H](C(=O)N3CCCN(Cc4ccccc4F)CC3)[C@@H](O)[C@H]2O)n1	none (no result: Tb MetRS inh, TAG inh, AHR activator, Efflux pump mplx)
Cn1c2ccccc2c2c(C(=O)N3CCN(c4ccccn4)CC3)cn(C3CCCC3)c(=O)c21	none
CC(C)CCNC(=O)C(=O)Nc1ccccc1	SMARCA2 activ 9.1 | SMARCA2 act conf inactive | VP16 Luc act 7.2
O=C(Cn1nnc(-c2ccccc2)n1)NCc1ccco1	none
Cc1ccc(-n2c(Cc3cccs3)nnc2SCC(=O)Nc2ccccc2-c2ccccc2)cc1	none (no result: Tb MetRS inh, TAG inh, AHR activator, Efflux pump mplx)
Cc1cccc(N=NC(=S)NNc2cccc(C)c2)c1	SMARCA2 activ 8.7 (no result: AHR activator, Efflux pump mplx) | SMARCA2 act conf inactive | VP16 Luc act 9.1
COC(=O)c1cc2c(c3c4ccccc4n(S(=O)(=O)c4cccc(C)c4)c13)C(=O)N(Cc1ccccc1OC)C2	none (no result: Tb MetRS inh, TAG inh, AHR activator, Efflux pump mplx)
CN(C)CCN(C(=O)/C=C/c1cccs1)c1nc2c(F)cc(F)cc2s1	SMARCA2 activ 23, AHR activator 66 (no result: TAG inh) | SMARCA2 act conf 23 | VP16 Luc act inactive
CCOC(=O)c1cc(-c2ccccc2)nc2ccc(C)cc12	none
CCC(C)(C)NC(=O)C(c1cccn1C)N(Cc1ccccc1)C(=O)Cn1nnc2ccccc21 (stereo not drawn)	none (no result: AHR activator, Efflux pump mplx)
O=C(CS(=O)c1ccc(C(F)(F)F)cc1[N+](=O)[O-])Oc1ccccc1 (stereo not drawn)	SMARCA2 activ 16 | SMARCA2 act conf inactive | VP16 Luc act inactive
COc1ccc(S[C@]2(C(=O)N3CCN(c4ncccn4)CC3)CC(=O)N(C(=O)/C=C/c3ccccc3)[C@@H]2c2ccc(OC)cc2)cc1	none (no result: Tb MetRS inh, TAG inh, AHR activator, Efflux pump mplx)
CCOc1cc(C2Nc3ccccc3C(=O)N2c2ccccc2)c(Br)cc1OCC(=O)O (stereo not drawn)	none (no result: TAG inh)
CN(C)CCCNc1cc(C(C)(C)C)nc2c(-c3ccccc3)cnn12	SMARCA2 activ 9.3 | SMARCA2 act conf inactive | VP16 Luc act 6.7
CC(=O)c1ccc(NC(=O)c2ccc([N+](=O)[O-])o2)cc1	SMARCA2 activ 9.4 (no result: AHR activator) | SMARCA2 act conf 19 | VP16 Luc act inactive
N#Cc1ccccc1OCC(=O)Nc1ccc(S(=O)(=O)N2CCOCC2)cc1	SMARCA2 activ 9.6 | SMARCA2 act conf inactive | VP16 Luc act inactive
CCOC(=O)c1[nH]c2ccc(OC)cc2c1NC(=O)c1ccc(OC)c(OC)c1	none (no result: TAG inh)
COc1ccc(-c2ccc(-c3noc(-c4ccccc4)n3)c(OC)n2)cc1	SMARCA2 activ 12 (no result: TAG inh) | SMARCA2 act conf inactive | VP16 Luc act inactive
FC(F)(F)c1cccc(-c2nc(-c3ccncc3)no2)c1	SMARCA2 activ 9.2 (no result: TAG inh, AHR activator) | SMARCA2 act conf inactive | VP16 Luc act inactive
Cc1cc(C)c2c(n1)sc1c(N3CCN(CCO)CC3)ncnc12	SMARCA2 activ 8.5 (no result: TAG inh) | SMARCA2 act conf inactive | VP16 Luc act inactive
COc1ccc(S(=O)(=O)NC(N)=NCCc2ccc(OC)c(OC)c2)cc1	SMARCA2 activ 10 (no result: Tb MetRS inh, TAG inh) | SMARCA2 act conf inactive | VP16 Luc act inactive
CCCCCCCCN1C(=O)[C@@H](CC(=O)N2CCN(C(=O)C3CC3)CC2)C[C@@]2(C(=O)OC)C1=C[C@H](C(C)C)O[C@@H]2C1CC1	none (no result: Tb MetRS inh, TAG inh, AHR activator, Efflux pump mplx)
CCS(=O)(=O)Nc1ccc2c(c1)C(=O)N(C)[C@@H]1CC[C@H](CC(=O)NCCOC)O[C@H]1CO2	none (no result: Tb MetRS inh, TAG inh, AHR activator, Efflux pump mplx)

Compound activity as filed in PubChem.
